Laboratory results as given in publication PMC9977173 (Science Advances, 2023).
Where a SMILES comes first, the peptide text is derived from it. Bridges are numbered along the chain shown (N, C = ends). Roman numbers before positions name the chains, in order. The star is where a group is joined. X1 = O=C(Cn1cc(CCCC(=O)*)nn1)NC(COCc1cn(CCO[C@H]2O[C@H](CO)[C@@H](O)[C@H](O)[C@@H]2O)nn1)(COCc1cn(CCO[C@H]2O[C@H](CO)[C@@H](O)[C@H](O)[C@@H]2O)nn1)COCc1cn(CCO[C@H]2O[C@H](CO)[C@@H](O)[C@H](O)[C@@H]2O)nn1

Experiments:
[1] = test system: MB49-Luc orthotopic bladder cancer; conditions: mouse, in vivo
EJ cells [2] = assay: SEM of nanofibrils on EJ cell surface; assay type: cell-based, human; conditions: 50 μM, 12 and 24 hours
In short: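 EJ cells (1 × 10⁵ per well) were seeded on silicon wafers and cultured 12 h. Saline or test compound (50 µM) was then added for a further 12 and 24 h. The cell surface was examined by scanning electron microscopy.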

EJ cells [3] = assay: Colony formation assay; assay type: cell-based, human; conditions: versus saline and PepCXCR4
In short: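 EJ cells (200 per well) were grown in DMEM in six-well plates at 37°C, 5% CO₂ until visible colonies appeared. Colonies were rinsed twice with saline, fixed in 4% paraformaldehyde for 15 min and stained with Giemsa for 10 to 30 min. They were photographed and counted. Colony formation efficiency = clones/inoculated cells × 100%.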

NF-κB in tumor tissues = assay: Western blot of NF-κB phosphorylation in tumor tissues; assay type: in vivo, mouse; conditions: 500 μM, 100 μl, every 2 days, five times; compared with mannose
[4] = test system: CD86^+ and CD206^+ TAMs, CD4^+ and CD8^+ T cells proximal to CXCR4^+ tumor cells; assay: Spatial distance of immune cells to CXCR4^+ tumor cells; assay type: in vivo, mouse
[5] = Secondary structure by CD and FTIR; assay type: physicochemical; conditions: CD: 10 μM, deionized water, 25°C, 1 hour; FTIR: 100 μM, distilled water, 60 min
In short: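 For CD, test compound (10 µM) was dissolved in deionized water at 25°C for 1 h and scanned at 500 nm/min with 0.5 nm resolution, with solvent background subtracted. For FTIR, samples were freshly prepared at 100 µM in distilled water for 60 min, dried on calcium fluoride tablets and recorded.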

EJ cells [6] = assay: Cell viability; assay type: cell-based, human; conditions: 50 μM, 24 hours, CCK-8; n = 3
In short: (§1)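 Cells were seeded at 5 × 10⁴ per well in RPMI 1640 and cultured overnight at 37°C, 5% CO₂. Test compound was added at 10, 20, 50, 100, 200 or 500 µM for 24 h, then CCK-8 for 2 h at 37°C. Absorbance was read at 450 nm against a 690 nm reference. Viability = (A_s − A_b)/(A_c − A_b) × 100% versus saline-treated wells. Run in triplicate.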

[7] = test system: CD8^+ T cells and Tregs in tumor; assay: Flow cytometry of tumor T cells; assay type: in vivo, mouse
[8] = test system: tumor fibrosis in MB49-Luc tumor; assay: Tumor fibrosis; assay type: in vivo, mouse; conditions: versus saline and PepCXCR4
NF-κB in RAW264.7 cells = assay: Western blot of NF-κB phosphorylation in RAW264.7 cells; assay type: cell-based; conditions: 50 μM, 24 hours; compared with mannose
EJ cells [9] = assay: Transwell migration assay; assay type: cell-based, human; conditions: 50 μM, 24 hours; versus saline and PepCXCR4
In short: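 EJ cells (1 × 10⁵) in 150 µl serum-free DMEM were placed in the upper Transwell chamber with saline or test compound (50 µM). Complete medium was in the lower chamber. After 24 h, non-migrated cells were swabbed away. Migrated cells were fixed in 4% paraformaldehyde, stained with 0.05% crystal violet for 10 min, photographed and counted.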

RAW264.7 cells [10] = assay: CLSM imaging of bsGP; assay type: cell-based; conditions: Cy-labeled bsGP
EJ xenograft tumor [11] = assay: Antitumor efficiency in EJ xenograft mice; assay type: in vivo, mouse; conditions: 500 μM, 100 μl, intravenous, five doses
In short: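 BALB/c nude mice (6 to 8 weeks, 16 to 18 g) received 5 × 10⁶ EJ cells in 100 µl s.c. in the right flank. Mice were randomised into groups of n = 6. Saline, test compound (500 µM, 100 µl) or plerixafor (100 µM, 100 µl) was given i.v. by tail vein once a day for five doses. Tumor volume was measured by calipers and body weight recorded every other day.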

RAW264.7 cells [12] = assay: Cell viability; assay type: cell-based; conditions: 50 μM, 24 hours, CCK-8; n = 3
In short: as §1

[13] = test system: tumor tissue in orthotopic bladder cancer mice; assay: Tumor penetration by immunofluorescence of frozen sections; assay type: in vivo, mouse; conditions: Cy-labeled bsGP; distance from vessels, compared with antibody
In short: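 Orthotopic EJ xenograft nude mice with tumors of about 200 mm³ received saline or test compound (500 µM, 100 µl) by intravesical instillation. Frozen tumor sections were imaged by confocal microscopy.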

[14] = test system: pErk and pAkt in tumor tissues; assay: Immunohistochemistry of pErk and pAkt in EJ tumor tissues; assay type: in vivo, mouse; conditions: EJ xenograft, versus saline
MB49-Luc tumor = assay: Antitumor efficiency in MB49-Luc tumor-bearing mice; assay type: in vivo, mouse; conditions: 500 μM, 100 μl, five doses
EJ cells (CXCR4) = assay: CLSM imaging of bsGP; assay type: cell-based, human
CD206 = CD206 (Homo sapiens, UniProt P22897); assay: Microscale thermophoresis binding to CD206; conditions: Kd 3.48 μM versus mannose ~1000 μM
[15] = test system: pErk and pAkt (CXCR4 downstream) in EJ cells; assay: Western blot of Erk and Akt phosphorylation in EJ cells; assay type: cell-based, human
In short: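 EJ cells were lysed in buffer with protease inhibitor and centrifuged 15 min; protein was measured by BCA. 30 µg protein was run on SDS-PAGE and transferred to PVDF. Membranes were blocked 1 to 2 h at room temperature in 5% nonfat milk, 0.1% Tween 20, 10 mM TBS. Primary antibody was applied overnight at 4°C, then secondary for 1 to 2 h at room temperature. Detection was by chemiluminescence.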

[16] = test system: TNF-α, IL-12, IL-10 and TGF-β; assay: Intratumoral cytokines in homogenized tumor tissues; assay type: in vivo, mouse; conditions: versus saline and PepCXCR4
[17] = test system: M2-like (CD206) and M1-like (CD86) macrophages; assay: Flow cytometry of TAM polarization in tumors; assay type: in vivo, mouse
orthotopic bladder tumor = assay type: in vivo, mouse; conditions: 500 μM, 100 μl, intravesical instillation
In short: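 Once bladder tumor growth was confirmed, test compound (500 µM, 100 µl) was instilled intravesically and kept in the bladder for 60 min. Whole-body fluorescence was scanned with IVIS at 1, 4, 8, 12, 24, 48 and 72 h. The bladder was exteriorised and imaged ex vivo at 1 h after infusion.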

[18] = test system: CD86^+ and CD206^+ TAMs, CD4^+ and CD8^+ T cells; assay: Multiplex immunofluorescence of whole tumor slices; assay type: in vivo, mouse
EJ xenograft tumor [19] = conditions: 500 μM, 100 μl, intravenous
[20] = immunofluorescence, versus saline

CD206, sequence (P22897 19-1456, species assumed): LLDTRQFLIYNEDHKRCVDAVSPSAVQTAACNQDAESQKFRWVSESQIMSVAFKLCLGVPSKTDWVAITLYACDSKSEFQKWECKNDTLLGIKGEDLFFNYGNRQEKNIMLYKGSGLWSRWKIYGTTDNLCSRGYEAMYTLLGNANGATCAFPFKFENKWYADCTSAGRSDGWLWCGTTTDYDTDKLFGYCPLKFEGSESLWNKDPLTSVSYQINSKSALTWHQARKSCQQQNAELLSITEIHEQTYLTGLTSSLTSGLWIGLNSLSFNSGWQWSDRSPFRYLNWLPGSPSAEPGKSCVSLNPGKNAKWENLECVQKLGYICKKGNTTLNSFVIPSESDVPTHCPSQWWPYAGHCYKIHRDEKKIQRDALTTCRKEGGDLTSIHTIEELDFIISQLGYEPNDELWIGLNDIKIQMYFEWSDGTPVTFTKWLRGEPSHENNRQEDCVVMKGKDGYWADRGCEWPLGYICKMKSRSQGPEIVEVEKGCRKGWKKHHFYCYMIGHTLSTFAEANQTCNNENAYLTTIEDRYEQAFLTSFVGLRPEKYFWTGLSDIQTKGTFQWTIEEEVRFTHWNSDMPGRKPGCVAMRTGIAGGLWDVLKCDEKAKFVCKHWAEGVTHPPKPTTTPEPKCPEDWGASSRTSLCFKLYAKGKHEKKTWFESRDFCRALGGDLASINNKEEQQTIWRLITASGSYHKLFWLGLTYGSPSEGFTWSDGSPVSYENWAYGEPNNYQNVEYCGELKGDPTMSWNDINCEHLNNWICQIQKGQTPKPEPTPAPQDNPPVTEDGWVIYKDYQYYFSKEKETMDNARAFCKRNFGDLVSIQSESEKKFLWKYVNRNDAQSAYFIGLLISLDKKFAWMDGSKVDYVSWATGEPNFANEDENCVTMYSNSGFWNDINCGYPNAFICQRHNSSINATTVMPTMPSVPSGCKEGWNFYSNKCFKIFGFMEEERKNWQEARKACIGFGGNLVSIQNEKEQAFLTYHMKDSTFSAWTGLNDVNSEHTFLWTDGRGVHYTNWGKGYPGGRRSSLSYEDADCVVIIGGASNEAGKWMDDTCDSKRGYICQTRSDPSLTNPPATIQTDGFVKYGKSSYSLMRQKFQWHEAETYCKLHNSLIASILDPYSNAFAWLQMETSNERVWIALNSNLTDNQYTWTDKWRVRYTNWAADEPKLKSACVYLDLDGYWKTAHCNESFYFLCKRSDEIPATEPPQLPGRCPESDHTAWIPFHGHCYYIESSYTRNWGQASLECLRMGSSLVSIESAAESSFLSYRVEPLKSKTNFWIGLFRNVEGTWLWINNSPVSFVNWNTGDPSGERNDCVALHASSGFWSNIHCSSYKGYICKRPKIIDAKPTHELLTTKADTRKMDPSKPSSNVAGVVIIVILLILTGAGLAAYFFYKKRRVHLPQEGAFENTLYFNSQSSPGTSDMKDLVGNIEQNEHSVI

C[C@H]1c2cccc(O)c2C(=O)C2=C(O)[C@]3(O)C(=O)C(C(N)=O)=C(O)[C@@H](N(C)C)[C@@H]3[C@@H](O)[C@@H]21 [Dox, doxycycline]
recurrence rate [1]: 89% | survival rate at 60 days [1]: 11%

CC(C)C[C@H](NC(=O)[C@H](Cc1ccc(O)cc1)NC(=O)CNC(=O)[C@H](CC(C)C)NC(=O)[C@@H]1CCCN1C(=O)CCCc1cn(CC(=O)NC(COCc2cn(CCO[C@H]3O[C@H](CO)[C@@H](O)[C@H](O)[C@@H]3O)nn2)(COCc2cn(CCO[C@H]3O[C@H](CO)[C@@H](O)[C@H](O)[C@@H]3O)nn2)COCc2cn(CCO[C@H]3O[C@H](CO)[C@@H](O)[C@H](O)[C@@H]3O)nn2)nn1)C(=O)NCC(=O)NCCCC[C@H](NC(=O)[C@H](CCCCN)NC(=O)[C@H](CC(=O)O)NC(=O)[C@@H]1CCCN1C(=O)[C@H](CCCNC(=N)N)NC(=O)[C@H](Cc1c[nH]cn1)NC(=O)[C@H](Cc1c[nH]c2ccccc12)NC(=O)[C@H](CO)NC(=O)[C@H](C)NC(=O)CNC(=O)[C@@H](N)CC(C)C)C(=O)N[C@@H](CC(C)C)C(=O)N[C@H](C(=O)N[C@@H](Cc1ccccc1)C(=O)N[C@@H](Cc1ccccc1)C(=O)N[C@@H](C)C(=O)N[C@@H](CCC(=O)O)C(=O)N[C@@H](CS)C(=O)NCC(=O)O)C(C)C [bsGP] (I: H-LGASWHRPDKKLVFFAECG-OH / II: X1-PLGYLG; amide I:11-II:C; N-terminus and C-terminus assumed)
nanofibrillar network on EJ cell surface (EJ cells [2]): presence of a nanofibrillar network | cell proliferation capacity (EJ cells [3]): substantially decreased | NF-κB phosphorylation in tumor tissues (NF-κB in tumor tissues): effectively activated | decrease of CD206^+ M2-like TAMs versus saline ([4]; 5- to 10-μm radius): 20% | number of CD86^+ M1-like TAMs near tumor cells ([4]; 5- to 10-μm radius): up to 6.22 × 10^4 | CD4^+ T cell counts relative to saline ([4]; spatial distance 10 μm): 4.0 fold | CD8^+ T cell counts relative to saline ([4]; spatial distance 10 μm): 5.5 fold | CD86^+ counts relative to saline ([4]; spatial distance 10 μm (text: 5- to 10-μm radius)): 2.6 times | secondary structure [5]: random coil structure | effect on viability of EJ cells (EJ cells [6]): no substantial impact | CD4^+Foxp3^+ Tregs ([7]; saline 8.58%): 6.80% | granzyme B^+CD8^+ T cells ([7]; saline 9.44%): 19.60% | proportion of CD45^+CD3^+CD8^+ T cells ([7]; saline 16.3%): 25.8% | recurrence rate [1]: 22% | survival rate at 60 days [1]: 78% | tumor fibrosis [8]: strongly inhibited | NF-κB phosphorylation in RAW264.7 cells (NF-κB in RAW264.7 cells): effectively activated | migration capacity (EJ cells [9]): evidently decreased | localization on RAW264.7 cells (RAW264.7 cells [10]): observed on the cytomembrane | body weight loss, EJ xenograft (EJ xenograft tumor [11]): no obvious loss of body weight | effect on viability of RAW264.7 cells (RAW264.7 cells [12]): no substantial impact | penetration in tumor tissue [13]: deep penetration capability | phosphorylation levels of Erk and Akt in tumor tissues [14]: strongly inhibited | body weight loss, MB49-Luc (MB49-Luc tumor): no obvious loss of body weight | body weight loss (C57BL/6 mice; C57BL/6 mice): without loss of body weight | severe systemic toxicity (C57BL/6 mice; intravesical, treatment dose): did not induce severe systemic toxicity | signs of a deteriorating general condition (C57BL/6 mice; red skin or reduced food consumption): no signs of a deteriorating general condition | localization on EJ cells (EJ cells (CXCR4); Cy-labeled bsGP, 50 μM, pH 7.4, saline, 37°C, 15 min): observed on the cytomembrane of tumor cells (EJ) | colocalization with GFP-encoded CXCR4 (EJ cells (CXCR4); EJ cells transfected with GFP-encoded CXCR4): Overlapping green fluorescence (CXCR4) with red fluorescence (bsGP) | affinity relative to mannose (CD206): about 300 fold | dose dependence of MAPK pathway suppression (pErk, pAkt) ([15]; 0, 20, 50 and 100 μM for 24 hours, 50 μM for 0, 24, 36, 48 hours): suppressed in a dose-dependent manner | phosphorylation of Erk and Akt ([15]; 50 μM, 24 hours): strongly inhibited | intratumoral secretion of IL-10 [16]: down-regulated | intratumoral secretion of IL-12 [16]: substantially up-regulated | intratumoral secretion of TGF-β [16]: down-regulated | intratumoral secretion of TNF-α [16]: substantially up-regulated | increase of M1-like TAMs ([17]; from 14.2 to 25.4%): approximately 11.2% | decrease of M2-type macrophages ([17]; from 29.2 to 17.3%): approximately 11.9% | fluorescence signal at the tumor site (orthotopic bladder tumor): evident fluorescence signals | CD4^+ T cells in whole tumor slice ([18]; MB49-Luc, C57BL/6, 500 μM, 100 μl, every other day, five times, saline 1.74%): 4.35% | CD206^+ M2-like TAMs in whole tumor slice ([18]; MB49-Luc, C57BL/6, 500 μM, 100 μl, every other day, five times, saline 20.94%): 13.0% | increase of CD86^+ M1-like TAMs ([18]; immunofluorescence): 2.3 fold | increase of CD4^+ T cells [18, 20]: 2.5 fold | increase of CD8^+ T cells [18, 20]: 2.6 fold | signal-to-noise ratio (EJ xenograft tumor [19]): 7.8 fold | time of highest tumor accumulation (EJ xenograft tumor [19]): 4 h | time to target tumor tissue (EJ xenograft tumor [19]): ≤ 1 h | tumor accumulation relative to PepCXCR4 (EJ xenograft tumor [19]; 4 hours): nearly fourfold | retention in tumor tissue (EJ xenograft tumor [19]; nanofiber formed in situ): up to 48 hours
